Data from article PMC3594358 (Nature structural & molecular biology, 2013).
One block for each compound: values may come before it.

Assays:
[1] = test system: 53BP1 −/− mouse embryonic fibroblasts; assay: Metaphase spreads, radial chromosomes, 53BP1 −/− MEFs; type: cell-based; conditions: TIP60 siRNA + Olaparib; 53BP1 −/− vs 53BP1 +/+ MEFs
Summary of the method: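 53BP1+/+ and 53BP1−/− MEFs were transfected with control or mouse TIP60 siRNA using RNAiMax, analysed 48–72 h later, and treated with Olaparib. Cells were arrested with 0.5 μM nocodazole for 3–4 h, swollen in 75 mM KCl, fixed on ice in 3:1 methanol/acetic acid, dropped onto slides at 55°C and Giemsa-stained. Metaphases were scored for radial chromosomes, with significance by Fisher's exact test.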

[2] = test system: U2OS cells; assay: Survival following Olaparib; type: cell-based; conditions: percentage survival
[3] = test system: BRCA1 mutant cells; conditions: ref [39],[40], cited from earlier work
[4] = test system: 53BP1 IRIF in U2OS cells; assay: 53BP1 IRIF; type: cell-based; conditions: HDACi 5 hours prior to 10 Gy IR (TSA 0.5 µM), fixed 5 hours later
Summary of the method: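 U2OS cells on coverslips were fixed and permeabilized, then incubated with primary antibody against 53BP1, washed in PBST, and incubated with secondary antibody. Coverslips were mounted in DAPI-containing medium. Images were captured on the same day at equal exposure in 8-bit grayscale and analysed on unmodified images.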

[5] = test system: H4ac; assay: ChIP-qPCR H4ac at U2OS-DSB-reporter locus; type: cell-based; conditions: 0.5 μM TSA vs DMSO; DSBs induced by mCherry-LacI-FokI
Summary of the method: (§1)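 U2OS-DSB-reporter cells were given 0.5 μM TSA or DMSO, for 5 h where stated, and DSBs were induced by mCherry-LacI-FokI. Cells were formaldehyde-crosslinked, and chromatin was sonicated to 200–500 bp and immunoprecipitated overnight at 4°C with antibody to 53BP1, BRCA1 or H4ac. After washing and de-crosslinking, SYBR Green qPCR was run at reporter primer sets, quantified against diluted-input standard curves, with S.E.M. and Student t test.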

[6] = test system: BRCA1; assay: ChIP-qPCR BRCA1 at U2OS-DSB-reporter locus; type: cell-based; conditions: 0.5 μM TSA for 5 hours vs DMSO; DSBs induced by mCherry-LacI-FokI
Summary of the method: as §1

[7] = test system: 53BP1; assay: ChIP-qPCR 53BP1 at U2OS-DSB-reporter locus; type: cell-based; conditions: 0.5 μM TSA, 5 hours before DSB induction by mCherry-LacI-FokI; locus p4
Summary of the method: as §1

[8] = test system: BRCA1 and 53BP1 at subtelomeric chromatin in 293T cells; assay: ChIP BRCA1 and 53BP1 at subtelomeric regions, TRF1-FokI; type: cell-based; conditions: 293T cells expressing TRF1-FokI, TSA treatment
Summary of the method: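 293T cells were transfected with a TRF1-FokI plasmid; controls lacked TRF1-FokI. 16 h later cells were cross-linked in 1% formaldehyde for 10 min and quenched with 0.125 M glycine. Chromatin was sonicated to 200–500 bp and immunoprecipitated overnight at 4°C with BRCA1 or 53BP1 antibodies on protein A agarose. After salt/LiCl/TE washes, chromatin was de-crosslinked overnight at 65°C, then subtelomeric SYBR Green qPCR against input standard curves.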

[9] = test system: H4K20me2 in U2OS cells; assay: Immunoblot of total H4K20me2; type: cell-based; conditions: acid-eluted histones from U2OS cells, 0.5 μM TSA, 5 hours
[10] = test system: RPA; assay: RPA accumulation at LacI-FokI DSBs; type: cell-based; conditions: U2OS-DSB-reporter cells; TSA 0.5 μM vs DMSO; 200 cells per group, at least 2 independent experiments
Summary of the method: (§2)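 U2OS cells carrying the LacI-FokI DSB reporter were grown in DMEM with 10% calf serum and siRNA-transfected, then analysed 48–72 h later. DSBs were induced with mCherry-LacI-FokI, with DMSO or 0.5 μM TSA. Coverslips were fixed, permeabilised and immunostained for RPA or Rad51, then mounted with DAPI. The mCherry signal marked the damaged area, where focus presence or intensity was scored after background subtraction per cell.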

[11] = test system: Rad51; assay: Rad51 accumulation at LacI-FokI DSBs; type: cell-based; conditions: U2OS-DSB-reporter cells; TSA 0.5 μM vs DMSO; 200 cells per group, at least 2 independent experiments
Summary of the method: as §2

[12] = test system: 53BP1-Tudor; assay: NMR titration of 53BP1-Tudor with H4 peptide; type: binding
Summary of the method: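 0.3 mM 15N-labelled 53BP1-Tudor titrated with unlabelled H4 peptide (synthetic H4K20me2, aa 14-27) from a 15 mM stock and followed by 1H-15N HSQC. In the reverse titration, 0.5 mM 13C/15N-labelled recombinant H4KC20me2 (aa 14-27, dimethyl-lysine analogue) received unlabelled Tudor from a 5 mM stock and was followed by 1H-13C HSQC.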

Compound: O=C(c1cc(Cc2n[nH]c(=O)c3ccccc23)ccc1F)N1CCN(C(=O)C2CC2)CC1 [Olaparib]
- impact of TIP60 knockdown on radial chromosome formation by 53BP1 nullizygosity [1]: strongly mitigated
- sensitivity to Olaparib, TIP60 deficiency with accompanying 53BP1 knockdown ([2]; TIP60 and 53BP1 siRNA): reversed
- sensitivity to Olaparib, TIP60 deficiency ([2]; TIP60 siRNA): hypersensitivity
- sensitivity to Olaparib, BRCA1 mutation with 53BP1 nullizygosity ([3]; BRCA1 mutation and 53BP1 nullizygosity): reversed
- sensitivity to Olaparib, BRCA1 mutation ([3]; BRCA1 mutation): hypersensitivity

Compound: CC(/C=C/C(=O)NO)=C\[C@@H](C)C(=O)c1ccc(N(C)C)cc1 [TSA, trichostatin A]
- 53BP1 IRIF [4]: strongly reduced
- H4 acetylation (H4ac) [5]: elevated
- increase in BRCA1 occupancy [6]: ~4 fold
- 53BP1 association [7]: diminished
- response of BRCA1 and 53BP1 at subtelomeric chromatin [8]: divergent response
- total H4K20me2 [9]: did not affect
- RPA accumulation at the LacI-FokI reporter after RVB1 or TIP60 knockdown [10]: restored
- Rad51 accumulation at the LacI-FokI reporter after RVB1 or TIP60 knockdown [11]: restored

- changes in chemical shift of 53BP1-Tudor binding cage residues (Trp1495, Tyr1502, Phe1519, Asp1521, Tyr1523) ([12]; ^1H-^15N HSQC, 298 K, 25 mM sodium phosphate, pH 7.0): pronounced changes in chemical shift
Compound: H4K20me2: H4K20me2 peptide (aa 14-27) chemically synthesized
- shifts of Trp1495 side chain resonances ([12]; ^1H-^13C HSQC, 298 K, pH 7.0): large downfield shifts
- downfield shift of Trp1495 indole HN proton ([12]; ^1H-^15N HSQC, 0.3 mM ^15N-labeled 53BP1-Tudor, 298 K, 25 mM sodium phosphate, pH 7.0): 0.8 p.p.m.

Compound: non-methylated H4K20 peptide: corresponding non-methylated peptide, control
- Trp1495 indole HN shift, in words ([12]; ^1H-^15N HSQC, 53BP1-Tudor titrated with non-methylated peptide, vs H4K20me2): markedly reduced
